# Measured values from different studies.
# Compare with care: the assays were run in different laboratories.
# CDK9 with cyclin K: Cyclin-dependent kinase 9, with cyclin K (CDK9, Homo sapiens, UniProt P50750)
# CDK9 with cyclin T1: Cyclin-dependent kinase 9, with cyclin T1 (CDK9, Homo sapiens, UniProt P50750)
# CDK9: Cyclin-dependent kinase 9 (CDK9, Homo sapiens, UniProt P50750)
Structure (SMILES),target,test,conditions,quantity,value
CC(C)(C)c1nc(-c2cccc(NS(=O)(=O)c3c(F)cccc3F)c2F)c(-c2ccnc(N)n2)s1,CDK9 with cyclin K,"enzyme activity, inhibitor, radiometric",1 µM,remaining activity,98%
C#Cc1cccc(Nc2ncnc3cc(OCCOC)c(OCCOC)cc23)c1,CDK9 with cyclin T1,cell-free assay,0.5 µM,remaining signal,87.3%
COc1cc(-c2cc(-c3ccc(N4CCNCC4)cc3)cnc2C)cc(OC)c1OC,CDK9 with cyclin T1,"enzyme activity, inhibitor",0.1 µM,inhibition,3%
CC(C)(C)c1nc2c(s1)c1nc(N)ncc1c1ccc(NS(=O)(=O)c3c(F)cccc3F)c(F)c12,CDK9 with cyclin T1,"enzyme activity, inhibitor, radiometric",1 µM,remaining activity,102%
COc1cccc2c(NCc3ccccc3)nc(-n3c(N)nc4ccccc43)nc12,CDK9,"target engagement in cells, inhibitor, chemoproteomics",20 mM,inhibition,-14.5%
O=C(CSc1nc2nccnc2c(=O)n1CCc1ccccc1)Nc1nccs1,CDK9 with cyclin K,"enzyme activity, inhibitor",10 µM,inhibition,-8%
Cc1ccc(-n2nc(C(C)(C)C)cc2NC(=O)Nc2ccc(OCCN3CCOCC3)c3ccccc23)cc1,CDK9 with cyclin T1,"enzyme activity, inhibitor",10 µM,inhibition,-17%
CCCCNc1ncc2c(-c3ccc(F)cc3)nn(C[C@H]3CC[C@H](N)CC3)c2n1,CDK9,"target engagement in cells, inhibitor, chemoproteomics",20 mM,inhibition,29.3%
N#CCCc1ccc2c(c1)-c1[nH]c3ccc([N+](=O)[O-])cc3c1CC(=O)N2,CDK9 with cyclin T1,cell-free assay,0.5 µM,remaining signal,28.6%
C[C@H](c1cccc(C#N)c1)n1cc(Cl)cc(C(N)=O)c1=N,CDK9,"cell-free assay, competition with immobilised ligand",1 µM,remaining binding,84%
Cc1ccc(Nc2nccc(N(C)c3ccc4c(C)n(C)nc4c3)n2)cc1S(N)(=O)=O,CDK9 with cyclin K,"enzyme activity, inhibitor",0.5 µM,remaining activity,92.7%
Cc1cc(NC(=O)c2cccc(S(F)(F)(F)(F)F)c2)cc(-n2ccn3nc(-c4cccnc4)cc23)c1,CDK9,"cell-free assay, competition with immobilised ligand",1 µM,remaining binding,100%
O=C1NC(=O)c2cc(Nc3ccc(F)cc3)c(Nc3ccc(F)cc3)cc21,CDK9 with cyclin K,cell-free assay,0.5 µM,remaining signal,90.8%
CCCOc1ccc(OC)c(F)c1C(=O)c1ccc(C(=O)N[C@@H]2CNC[C@H]2NC(=O)c2ccc3[nH]ncc3c2)cc1,CDK9 with cyclin T1,"enzyme activity, inhibitor",10 µM,remaining activity,101%
C=CC(=O)Nc1cc(Nc2nccc(Nc3cc(Cl)c(F)cc3C(C)(C)O)n2)c(OC)cc1N1CC[C@@H](N(C)C)C1,CDK9 with cyclin T1,"enzyme activity, inhibitor",1 µM,inhibition,10%
CN(C)C1CCN(CC#Cc2nn(C3CCCC3)c3nc(NCc4ccccc4)ncc23)C1 (stereo not shown),CDK9 with cyclin T1,"enzyme activity, inhibitor, FRET",1 µM,inhibition,1%
COc1cc(/C=C/C(=O)CC(=O)/C=C/c2ccc(O)c(OC)c2)ccc1O,CDK9 with cyclin T1,"enzyme activity, inhibitor",1 µM,activity vs control,88%
Cc1cc(-n2nc(Cc3cc(F)cc(C(F)(F)F)c3)nc2C)ccc1C(N)=O,CDK9,"cell-free assay, competition with immobilised ligand",1 µM,remaining binding,100%
Cc1ccc(NC(=O)c2ccc(CN3CCN(C)CC3)cc2)cc1Nc1nc(-c2cccnc2)cs1,CDK9 with cyclin K,cell-free assay,0.5 µM,remaining signal,109%
CCN(CC)c1ccc(C2=NNC(=O)CC2C)cc1[N+](=O)[O-] (stereo not shown),CDK9 with cyclin T1,"enzyme activity, inhibitor",10 µM,remaining activity,105%
CCCOc1ccc([C@H]2[C@H](C(=O)O)[C@@H](c3ccc4c(c3)OCO4)CN2CC(=O)Nc2c(CC)cccc2CC)cc1,CDK9,"cell-free assay, competition with immobilised ligand",1 µM,remaining binding,88%
O=C1Nc2ccc(Cl)cc2C1=Cc1cc(Cl)c(O)c(Cl)c1,CDK9 with cyclin K,cell-free assay,0.5 µM,remaining signal,79.4%
CCOc1cc(-c2nncn2C)ccc1Nc1ncc2cc(C)nc(NCC(C)(C)C)c2n1,CDK9 with cyclin K,"cell-free assay, TR-FRET",1 µM,inhibition,≤ 15%
Cc1nc(C2CCN(C(=O)c3ccc(OC(F)(F)F)cc3N)CC2)c2ncc(N3CCN(C)CC3)cc2n1,CDK9,"cell-free assay, competition with immobilised ligand",1 µM,remaining binding,79%
CCCS(=O)(=O)Nc1ccc(F)c(C(=O)c2c[nH]c3ncc(-c4ccc(Cl)cc4)cc23)c1F,CDK9 with cyclin T1,"enzyme activity, inhibitor",1 µM,inhibition,< 10%
CNC(=O)c1ccc(Nc2ncc(C(F)(F)F)c(NCc3nccnc3N(C)S(C)(=O)=O)n2)cc1,CDK9,"cell-free assay, competition with immobilised ligand",0.1 µM,remaining binding,86%
Cc1cnc(NC2CCOCC2)nc1-n1cnc(C(=O)NC(CN)c2cc(F)cc(Cl)c2)c1 (stereo not shown),CDK9 with cyclin T1,"enzyme activity, inhibitor, radiometric",1 µM,remaining activity,46%
CCC(=O)N[C@@H]1CC[C@H](C(=O)N(C)c2ccc(-c3nc4ccccc4o3)cc2)C1,CDK9,"cell-free assay, competition with immobilised ligand",1 µM,remaining binding,100%
CCN(CC)CCNC(=O)c1c(C)[nH]c(/C=C2\C(=O)Nc3ccc(F)cc32)c1C,CDK9 with cyclin T1,"enzyme activity, inhibitor",10 µM,inhibition,37%
CCCCN(CCCC)C(=O)CN1C[C@@H](c2cc(OC)c3c(c2)OCO3)[C@H](C(=O)O)[C@H]1CC(C)(C)CCC,CDK9,"cell-free assay, competition with immobilised ligand",1 µM,remaining binding,100%
CNC(=O)c1cc(Oc2ccc(NC(=O)Nc3ccc(Cl)c(C(F)(F)F)c3)cc2)ccn1,CDK9 with cyclin T1,"enzyme activity, inhibitor",10 µM,inhibition,-6%
